Published values from different studies.
Sample: plasma

| SMILES | species | route | dose | notes | half-life |
| --- | --- | --- | --- | --- | --- |
| Cc1cc(S(=O)(=O)NC2CC(N3CCN(CC4CCN(c5cccc6c5n(C)c(=O)n6C5CCC(=O)NC5=O)CC4)C4(CC4)C3)C2)ccc1Nc1ncc(C(F)(F)F)c(N2CCC[C@](C)(O)C2)n1 (some centres unmarked) | rat | intravenous | 2 mg/kg |  | 3.5 h |
| CC(C)(N)COCC(=O)N1CCC[C@H](C(=O)NCc2nc(-c3ccc(C(F)(F)F)cc3)cs2)C1 | male Sprague-Dawley rat | intravenous | 1 mg/kg |  | 7.2 h |
| CNS(=O)(=O)c1ccc(Nc2ncc(C(F)(F)F)c([C@H]3CC[C@@](C)(O)CC3)n2)c(C)c1 | rat | intravenous | 2 mg/kg |  | 1.3 h |
| COc1nc(-c2cccc(-c3ccccc3)c2C)ccc1CNCCNC(=O)CCCCCCCCCCC(=O)N1CCN(CCNC(=O)c2cc3c(=O)n4cccc(C)c4nc3n(CCc3cccs3)c2=N)CC1 | male Sprague-Dawley rat | intraperitoneal | 4 mg/kg |  | 4.7 h |
| CCCc1nc2c(C)cc(-c3nc4ccccc4n3C)cc2n1Cc1ccc(-c2ccccc2C(=O)O)cc1 | male Sprague-Dawley rat | oral | 8 mg/kg | single dose | 6.84 h |
| CCN(CC)Cc1ccc2cc(COC(=O)Nc3ccc(C(=O)NO)cc3)ccc2c1 | male Sprague-Dawley rat | oral | 10 mg/kg |  | 19.7 h |
| Cc1cc(S(=O)(=O)NC2CC(N3CCN(CC4CCN(c5ccc(NC6CCC(=O)NC6=O)cc5C)CC4)CC3)C2)ccc1Nc1ncc(C(F)(F)F)c(N2CCC[C@](C)(O)C2)n1 (some centres unmarked) | rat | intravenous | 2 mg/kg |  | 5.3 h |
| CCOCC(=O)N1CCC[C@H](C(=O)NCc2nc(-c3ccc(C#N)nc3)cs2)C1 | male Sprague-Dawley rat | intravenous | 1 mg/kg |  | 1.8 h |
| [2H]c1cc(C)c(NC(=O)c2cnc(Nc3cc(N4CCC(O)CC4)nc(C)n3)s2)c(Cl)c1 | male Sprague-Dawley rat | intravenous | 1 mg/kg |  | 1.9 h |
| CC[C@H](C)[C@H](NC(=O)[C@@H]1CCCN1C(=O)CNC(=O)[C@H](Cc1ccccc1)NC(=O)[C@H](CC(N)=O)NC(=O)[C@H](CC(N)=O)NC(=O)[C@H](CO)NC(=O)[C@H](CO)NC(=O)[C@H](Cc1c[nH]cn1)NC(=O)[C@H](CCCNC(=N)N)NC(=O)[C@H](CC(C)C)NC(=O)[C@H](Cc1ccccc1)NC(=O)[C@H](CCC(=O)O)NC(=O)[C@H](C)NC(=O)[C@H](CC(C)C)NC(=O)[C@H](CCCNC(=N)N)NC(=O)[C@H](CCC(N)=O)NC(=O)[C@@H](NC(=O)[C@H](C)NC(=O)[C@@H]1CSSC[C@H](NC(=O)[C@H](CCCCN)NC(=O)CC[C@H](NC(=O)CCCCCCCCCCCCCCCCCCC(=O)O)C(=O)O)C(=O)N[C@@H](CC(N)=O)C(=O)N[C@@H]([C@@H](C)O)C(=O)N[C@@H](C)C(=O)N[C@@H]([C@@H](C)O)C(=O)N1)[C@@H](C)O)C(=O)N[C@@H](CC(C)C)C(=O)N1CCC[C@H]1C(=O)N1CCC[C@H]1C(=O)N[C@H](C(=O)N[C@@H](CC(N)=O)C(=O)N[C@H](C(=O)NCC(=O)N[C@@H](CO)C(=O)N[C@@H](CC(N)=O)C(=O)N[C@H](C(=O)N1CCC[C@H]1C(N)=O)[C@@H](C)O)C(C)C)[C@@H](C)O | male Sprague-Dawley rat | subcutaneous | 30 nmol/kg | single dose | 26.8 h |
| O=C1CCC(N2Cc3cc(C4CCN(Cc5ccccc5)CC4)ccc3C2=O)C(=O)N1 (centres unmarked) | male Sprague-Dawley rat | oral | 3 mg/kg |  | 1.31 h |
| C[C@H]1Oc2cc(cnc2N)-c2c(nn(C)c2C#N)CN(C)C(=O)c2ccc(F)cc21 | male Sprague-Dawley rat | oral | 50 mg/kg | single dose | 17.6 h |
| Cc1cc(S(=O)(=O)N[C@H]2CC[C@H](CN3CCN(c4ccc(C5CCC(=O)NC5=O)c(Cl)c4)CC3)CC2)ccc1Nc1ncc(C(F)(F)F)c(N2CCC[C@](C)(O)C2)n1 (some centres unmarked) | rat | intravenous | 2 mg/kg |  | 2.9 h |
| CCONC(=O)N1CCC[C@H](C(=O)NCc2nc(-c3ccc(C#N)cc3)cs2)C1 | male Sprague-Dawley rat | oral | 3 mg/kg |  | 14 h |
